Measured values as given in ChEMBL document CHEMBL4689842, “EUbOPEN Chemogenomics Library wave 1” (2021).

System: Fibroblast
Test: Multiplex assay against human fibroblast
Format: toxicity, cell-based
Outline: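 Tubulin, mitochondrial-mass and membrane-permeability phenotypes are per cents of healthy-nucleus cells. Cells were gated by CellPathfinder machine learning into Hoechst high-intensity objects or normal cells, normal cells into healthy, pyknosed or fragmented nuclei, and pyknosed cells into mitotic or apoptotic. Before that, live cells stained at seeding with Hoechst33342, BioTracker Green Microtubule Cytoskeleton Dye, MitoTracker Red and Annexin V Alexa Fluor 680 were imaged on a CQ1 microscope at 37°C and 5% CO2 after compound addition.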

[1] = 12 h, 1 µM, compound concentration 1 uM, replicate 1
[2] = 12 h, 1 µM, compound concentration 1 uM, replicate 2
[3] = 12 h, 10 µM, compound concentration 10 uM, replicate 1
[4] = 12 h, 10 µM, compound concentration 10 uM, replicate 2
[5] = 24 h, 1 µM, compound concentration 1 uM, replicate 1
[6] = 24 h, 1 µM, compound concentration 1 uM, replicate 2
[7] = 24 h, 10 µM, compound concentration 10 uM, replicate 1
[8] = 24 h, 10 µM, compound concentration 10 uM, replicate 2
[9] = 48 h, 1 µM, compound concentration 1 uM, replicate 1
[10] = 48 h, 1 µM, compound concentration 1 uM, replicate 2
[11] = 48 h, 10 µM, compound concentration 10 uM, replicate 1
[12] = 48 h, 10 µM, compound concentration 10 uM, replicate 2

## O=C(Nc1ccc(-n2nc(-c3cccnc3)cc2C(F)(F)F)cn1)c1ccc(-c2ccccc2)c(F)c1 [BI 2049]
[1]
  Population Apoptotic (%): 63%
  Population Fragmented Nuclei (%): 29%
  Population Healthy Nuclei (%): 30%
  Population Hoechst High Intensity Objects (%): 10%
  Population Membrane Permeable-Phenotype (%): 32%
  Population Mitochondria Different-Phenotype (%): 8%
  Population Mitotic Cells (%): 36%
  Population Normal (%): 89%
  Population Pyknosed Nuclei (%): 40%
  Population Tubulin-Different-Phenotype (%): 44%
  Total Cell Count: 92
[2]
  Population Apoptotic (%): 50%
  Population Fragmented Nuclei (%): 4%
  Population Healthy Nuclei (%): 85%
  Population Hoechst High Intensity Objects (%): 8%
  Population Membrane Permeable-Phenotype (%): 3%
  Population Mitochondria Different-Phenotype (%): 7%
  Population Mitotic Cells (%): 50%
  Population Normal (%): 91%
  Population Pyknosed Nuclei (%): 9%
  Total Cell Count: 69
[3]
  Population Apoptotic (%): 58%
  Population Fragmented Nuclei (%): 11%
  Population Healthy Nuclei (%): 41%
  Population Hoechst High Intensity Objects (%): 9%
  Population Membrane Permeable-Phenotype (%): 22%
  Population Mitochondria Different-Phenotype (%): 22%
  Population Mitotic Cells (%): 41%
  Population Normal (%): 90%
  Population Pyknosed Nuclei (%): 46%
  Population Tubulin-Different-Phenotype (%): 62%
  Total Cell Count: 93
[4]
  Population Apoptotic (%): 0%
  Population Fragmented Nuclei (%): 18%
  Population Healthy Nuclei (%): 81%
  Population Hoechst High Intensity Objects (%): 6%
  Population Membrane Permeable-Phenotype (%): 4%
  Population Mitochondria Different-Phenotype (%): 12%
  Population Mitotic Cells (%): 0%
  Population Normal (%): 93%
  Population Pyknosed Nuclei (%): 0%
  Population Tubulin-Different-Phenotype (%): 8%
  Total Cell Count: 65
[5]
  Population Apoptotic (%): 61%
  Population Fragmented Nuclei (%): 32%
  Population Healthy Nuclei (%): 36%
  Population Hoechst High Intensity Objects (%): 14%
  Population Membrane Permeable-Phenotype (%): 32%
  Population Mitochondria Different-Phenotype (%): 12%
  Population Mitotic Cells (%): 38%
  Population Normal (%): 85%
  Population Pyknosed Nuclei (%): 30%
  Population Tubulin-Different-Phenotype (%): 58%
  Total Cell Count: 98
[6]
  Population Apoptotic (%): 25%
  Population Fragmented Nuclei (%): 7%
  Population Healthy Nuclei (%): 83%
  Population Hoechst High Intensity Objects (%): 7%
  Population Membrane Permeable-Phenotype (%): 4%
  Population Mitochondria Different-Phenotype (%): 9%
  Population Mitotic Cells (%): 75%
  Population Normal (%): 92%
  Population Pyknosed Nuclei (%): 8%
  Population Tubulin-Different-Phenotype (%): 37%
  Total Cell Count: 96
[7]
  Population Apoptotic (%): 66%
  Population Fragmented Nuclei (%): 24%
  Population Healthy Nuclei (%): 42%
  Population Hoechst High Intensity Objects (%): 8%
  Population Membrane Permeable-Phenotype (%): 12%
  Population Mitochondria Different-Phenotype (%): 17%
  Population Mitotic Cells (%): 33%
  Population Normal (%): 91%
  Population Pyknosed Nuclei (%): 32%
  Population Tubulin-Different-Phenotype (%): 46%
  Total Cell Count: 99
[8]
  Population Apoptotic (%): 0%
  Population Fragmented Nuclei (%): 11%
  Population Healthy Nuclei (%): 84%
  Population Hoechst High Intensity Objects (%): 3%
  Population Membrane Permeable-Phenotype (%): 4%
  Population Mitochondria Different-Phenotype (%): 13%
  Population Mitotic Cells (%): 100%
  Population Normal (%): 96%
  Population Pyknosed Nuclei (%): 3%
  Population Tubulin-Different-Phenotype (%): 10%
  Total Cell Count: 82
[9]
  Population Apoptotic (%): 64%
  Population Fragmented Nuclei (%): 26%
  Population Healthy Nuclei (%): 45%
  Population Hoechst High Intensity Objects (%): 9%
  Population Membrane Permeable-Phenotype (%): 40%
  Population Mitochondria Different-Phenotype (%): 2%
  Population Mitotic Cells (%): 36%
  Population Normal (%): 90%
  Population Pyknosed Nuclei (%): 28%
  Population Tubulin-Different-Phenotype (%): 37%
  Total Cell Count: 97
[10]
  Population Apoptotic (%): 100%
  Population Fragmented Nuclei (%): 25%
  Population Healthy Nuclei (%): 72%
  Population Hoechst High Intensity Objects (%): 16%
  Population Membrane Permeable-Phenotype (%): 17%
  Population Mitotic Cells (%): 0%
  Population Normal (%): 83%
  Population Pyknosed Nuclei (%): 1%
  Population Tubulin-Different-Phenotype (%): 5%
  Total Cell Count: 66
[11]
  Population Apoptotic (%): 72%
  Population Fragmented Nuclei (%): 30%
  Population Healthy Nuclei (%): 50%
  Population Hoechst High Intensity Objects (%): 15%
  Population Membrane Permeable-Phenotype (%): 35%
  Population Mitochondria Different-Phenotype (%): 14%
  Population Mitotic Cells (%): 27%
  Population Normal (%): 84%
  Population Pyknosed Nuclei (%): 18%
  Population Tubulin-Different-Phenotype (%): 64%
  Total Cell Count: 113
[12]
  Population Apoptotic (%): 100%
  Population Fragmented Nuclei (%): 14%
  Population Healthy Nuclei (%): 85%
  Population Hoechst High Intensity Objects (%): 9%
  Population Membrane Permeable-Phenotype (%): 15%
  Population Mitochondria Different-Phenotype (%): 1%
  Population Mitotic Cells (%): 0%
  Population Normal (%): 90%
  Population Pyknosed Nuclei (%): 0%
  Population Tubulin-Different-Phenotype (%): 35%
  Total Cell Count: 140
